We go through 6 molecules from ChEMBL document CHEMBL1152424, “Syntheses and biological evaluations of carbosilane dendrimers uniformly functionalized with sialyl alpha(2-->3) lactose moieties as inhibitors for human influenza viruses” (Bioorg Med Chem, 2009).

The subject of assay [1] is Influenza A virus. The experiment in a line: Antiviral activity against human influenza virus A/PR/8/38(H1N1) infected in guinea pig erythrocyte assessed as inhibition of hemolysis. In kind it is functional, organism-based. To be noted: A/Puerto Rico/8/1934(H1N1). Summed up:
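Virus (2^8 HAU) preincubated 1 h at 4 °C with inhibitor in PBS. Then 2.5% (v/v) guinea pig erythrocytes added, 30 min at 4 °C. Cells pelleted, resuspended in 20 mM acetate-buffered saline pH 5.0, 30 min at 37 °C. Hemoglobin released read at A550 against 0.1% Triton X-100 as 100% hemolysis. IC50 expressed per sialyl lactose unit.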

Assay [2] relates to Influenza A virus. Briefly: Antiviral activity against human influenza virus A/Memphis/1/71(H3N2) infected in chicken erythrocyte assessed as inhibition of hemagglutination after 1 hr. In kind it is functional, organism-based, Influenza A virus (A/Memphis/1/1971(H3N2)). Summed up: (§1)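 Twofold serial dilutions of inhibitor in PBS pH 6.5 with 0.01% gelatin, mixed with virus (2^2 HA units) for 1 h at 4 °C. Then 0.5% (v/v) chicken erythrocytes added, 1 h at 4 °C. Titer is the maximum dilution giving complete inhibition of hemagglutination. Concentrations are expressed per sialyl lactose unit. Virus was egg-grown and purified.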

A further assay deals with H3N2 subtype. The experiment in a line: Antiviral activity against human influenza virus A/Aichi/2/1968(H3N2) infected in chicken erythrocyte assessed as inhibition of hemagglutination after 1 hr. In kind it is functional, organism-based. Put shortly: as §1
Assay [3] relates to Influenza A virus. The experiment in a line: Antiviral activity against human influenza virus A/PR/8/38(H1N1) infected in MDCK cells assessed as neutralization of viral infection after 20 hrs by colorimetric assay. The format is functional, organism-based. To be noted: A/Puerto Rico/8/1934(H1N1).
The test system of assay [4] is Influenza A virus. Briefly: Antiviral activity against human influenza virus A/PR/8/38(H1N1) infected in chicken erythrocyte assessed as inhibition of hemagglutination after 1 hr. The format is functional, organism-based. To be noted: A/Puerto Rico/8/1934(H1N1). Summed up: as §1

On to `N[C@H]1[C@H]([C@H](O)[C@H](O)CO)O[C@@](O[C@H]2[C@@H](O)[C@@H](CO)O[C@@H](O[C@H]3[C@H](O)[C@@H](O)[C@H](OCCCCCSCCC[Si](CCCSCCCCCO[C@@H]4O[C@H](CO)[C@@H](O[C@@H]5O[C@H](CO)[C@H](O)[C@H](O[C@]6(C(=O)O)C[C@H](O)[C@@H](N)[C@H]([C@H](O)[C@H](O)CO)O6)[C@H]5O)[C@H](O)[C@H]4O)(CCCSCCCCCO[C@@H]4O[C@H](CO)[C@@H](O[C@@H]5O[C@H](CO)[C@H](O)[C@H](O[C@]6(C(=O)O)C[C@H](O)[C@@H](N)[C@H]([C@H](O)[C@H](O)CO)O6)[C@H]5O)[C@H](O)[C@H]4O)CCCSCCCCCO[C@@H]4O[C@H](CO)[C@@H](O[C@@H]5O[C@H](CO)[C@H](O)[C@H](O[C@]6(C(=O)O)C[C@H](O)[C@@H](N)[C@H]([C@H](O)[C@H](O)CO)O6)[C@H]5O)[C@H](O)[C@H]4O)O[C@@H]3CO)[C@@H]2O)(C(=O)O)C[C@@H]1O`, for which the IC50 came to 125 µM with Influenza A virus [1]; 250 µM with Influenza A virus [2]; 32 µM with H3N2 subtype; 32 µM in the assay on Influenza A virus [3]; 64 µM in the assay with Influenza A virus [4].
On to `N[C@H]1[C@H]([C@H](O)[C@H](O)CO)O[C@@](O[C@H]2[C@@H](O)[C@@H](CO)O[C@@H](O[C@H]3[C@H](O)[C@@H](O)[C@H](OCCCCCSCCC[Si](CCCSCCCCCO[C@@H]4O[C@H](CO)[C@@H](O[C@@H]5O[C@H](CO)[C@H](O)[C@H](O[C@]6(C(=O)O)C[C@H](O)[C@@H](N)[C@H]([C@H](O)[C@H](O)CO)O6)[C@H]5O)[C@H](O)[C@H]4O)(CCCSCCCCCO[C@@H]4O[C@H](CO)[C@@H](O[C@@H]5O[C@H](CO)[C@H](O)[C@H](O[C@]6(C(=O)O)C[C@H](O)[C@@H](N)[C@H]([C@H](O)[C@H](O)CO)O6)[C@H]5O)[C@H](O)[C@H]4O)c4ccccc4)O[C@@H]3CO)[C@@H]2O)(C(=O)O)C[C@@H]1O`, for which the IC50 with Influenza A virus [1] was 250 µM; with Influenza A virus [2], 250 µM; in the assay with H3N2 subtype, 125 µM; in the assay with Influenza A virus [3], 64 µM; in the assay on Influenza A virus [4] it was 64 µM.
Take `N[C@H]1[C@H]([C@H](O)[C@H](O)CO)O[C@@](O[C@H]2[C@@H](O)[C@@H](CO)O[C@@H](O[C@H]3[C@H](O)[C@@H](O)[C@H](OCCCCCSCCCCCC(=O)NCCC[Si](CCCNC(=O)CCCCCSCCCCCO[C@@H]4O[C@H](CO)[C@@H](O[C@@H]5O[C@H](CO)[C@H](O)[C@H](O[C@]6(C(=O)O)C[C@H](O)[C@@H](N)[C@H]([C@H](O)[C@H](O)CO)O6)[C@H]5O)[C@H](O)[C@H]4O)(CCCNC(=O)CCCCCSCCCCCO[C@@H]4O[C@H](CO)[C@@H](O[C@@H]5O[C@H](CO)[C@H](O)[C@H](O[C@]6(C(=O)O)C[C@H](O)[C@@H](N)[C@H]([C@H](O)[C@H](O)CO)O6)[C@H]5O)[C@H](O)[C@H]4O)c4ccccc4)O[C@@H]3CO)[C@@H]2O)(C(=O)O)C[C@@H]1O`: the IC50 turned out to be 62.5 µM with Influenza A virus [1]; 250 µM with Influenza A virus [2]; 8 µM in the assay on H3N2 subtype; 25 µM with Influenza A virus [3]; 16 µM in the assay on Influenza A virus [4].
In the case of `N[C@H]1[C@H]([C@H](O)[C@H](O)CO)O[C@@](O[C@H]2[C@@H](O)[C@@H](CO)O[C@@H](O[C@H]3[C@H](O)[C@@H](O)[C@H](OCCCCCSCCCCCC(=O)NCCC[Si](CCCNC(=O)CCCCCSCCCCCO[C@@H]4O[C@H](CO)[C@@H](O[C@@H]5O[C@H](CO)[C@H](O)[C@H](O[C@]6(C(=O)O)C[C@H](O)[C@@H](N)[C@H]([C@H](O)[C@H](O)CO)O6)[C@H]5O)[C@H](O)[C@H]4O)(CCCNC(=O)CCCCCSCCCCCO[C@@H]4O[C@H](CO)[C@@H](O[C@@H]5O[C@H](CO)[C@H](O)[C@H](O[C@]6(C(=O)O)C[C@H](O)[C@@H](N)[C@H]([C@H](O)[C@H](O)CO)O6)[C@H]5O)[C@H](O)[C@H]4O)CCCNC(=O)CCCCCSCCCCCO[C@@H]4O[C@H](CO)[C@@H](O[C@@H]5O[C@H](CO)[C@H](O)[C@H](O[C@]6(C(=O)O)C[C@H](O)[C@@H](N)[C@H]([C@H](O)[C@H](O)CO)O6)[C@H]5O)[C@H](O)[C@H]4O)O[C@@H]3CO)[C@@H]2O)(C(=O)O)C[C@@H]1O`, the 50% inhibitory concentration (IC50) with Influenza A virus [1] was found to be 62.5 µM; in the assay on Influenza A virus [2], 250 µM; in the assay on H3N2 subtype it was 4 µM; in the assay with Influenza A virus [3] it was 16 µM; with Influenza A virus [4] it was 16 µM.
With `C[Si](C)(CCC[Si](CCCNC(=O)CCCCCSCCCCCO[C@@H]1O[C@H](CO)[C@@H](O[C@@H]2O[C@H](CO)[C@H](O)[C@H](O[C@]3(C(=O)O)C[C@H](O)[C@@H](N)[C@H]([C@H](O)[C@H](O)CO)O3)[C@H]2O)[C@H](O)[C@H]1O)(CCCNC(=O)CCCCCSCCCCCO[C@@H]1O[C@H](CO)[C@@H](O[C@@H]2O[C@H](CO)[C@H](O)[C@H](O[C@]3(C(=O)O)C[C@H](O)[C@@H](N)[C@H]([C@H](O)[C@H](O)CO)O3)[C@H]2O)[C@H](O)[C@H]1O)CCCNC(=O)CCCCCSCCCCCO[C@@H]1O[C@H](CO)[C@@H](O[C@@H]2O[C@H](CO)[C@H](O)[C@H](O[C@]3(C(=O)O)C[C@H](O)[C@@H](N)[C@H]([C@H](O)[C@H](O)CO)O3)[C@H]2O)[C@H](O)[C@H]1O)CCC[Si](CCCNC(=O)CCCCCSCCCCCO[C@@H]1O[C@H](CO)[C@@H](O[C@@H]2O[C@H](CO)[C@H](O)[C@H](O[C@]3(C(=O)O)C[C@H](O)[C@@H](N)[C@H]([C@H](O)[C@H](O)CO)O3)[C@H]2O)[C@H](O)[C@H]1O)(CCCNC(=O)CCCCCSCCCCCO[C@@H]1O[C@H](CO)[C@@H](O[C@@H]2O[C@H](CO)[C@H](O)[C@H](O[C@]3(C(=O)O)C[C@H](O)[C@@H](N)[C@H]([C@H](O)[C@H](O)CO)O3)[C@H]2O)[C@H](O)[C@H]1O)CCCNC(=O)CCCCCSCCCCCO[C@@H]1O[C@H](CO)[C@@H](O[C@@H]2O[C@H](CO)[C@H](O)[C@H](O[C@]3(C(=O)O)C[C@H](O)[C@@H](N)[C@H]([C@H](O)[C@H](O)CO)O3)[C@H]2O)[C@H](O)[C@H]1O`, the half-inhibitory concentration (IC50) came out at 32 µM with Influenza A virus [1]; 250 µM in the assay with Influenza A virus [2]; 4 µM with H3N2 subtype; 5.6 µM with Influenza A virus [3]; 8 µM in the assay with Influenza A virus [4].
For the molecule `C[Si](C)(CCC[Si](CCCSCCCCCO[C@@H]1O[C@H](CO)[C@@H](O[C@@H]2O[C@H](CO)[C@H](O)[C@H](O[C@]3(C(=O)O)C[C@H](O)[C@@H](N)[C@H]([C@H](O)[C@H](O)CO)O3)[C@H]2O)[C@H](O)[C@H]1O)(CCCSCCCCCO[C@@H]1O[C@H](CO)[C@@H](O[C@@H]2O[C@H](CO)[C@H](O)[C@H](O[C@]3(C(=O)O)C[C@H](O)[C@@H](N)[C@H]([C@H](O)[C@H](O)CO)O3)[C@H]2O)[C@H](O)[C@H]1O)CCCSCCCCCO[C@@H]1O[C@H](CO)[C@@H](O[C@@H]2O[C@H](CO)[C@H](O)[C@H](O[C@]3(C(=O)O)C[C@H](O)[C@@H](N)[C@H]([C@H](O)[C@H](O)CO)O3)[C@H]2O)[C@H](O)[C@H]1O)CCC[Si](CCCSCCCCCO[C@@H]1O[C@H](CO)[C@@H](O[C@@H]2O[C@H](CO)[C@H](O)[C@H](O[C@]3(C(=O)O)C[C@H](O)[C@@H](N)[C@H]([C@H](O)[C@H](O)CO)O3)[C@H]2O)[C@H](O)[C@H]1O)(CCCSCCCCCO[C@@H]1O[C@H](CO)[C@@H](O[C@@H]2O[C@H](CO)[C@H](O)[C@H](O[C@]3(C(=O)O)C[C@H](O)[C@@H](N)[C@H]([C@H](O)[C@H](O)CO)O3)[C@H]2O)[C@H](O)[C@H]1O)CCCSCCCCCO[C@@H]1O[C@H](CO)[C@@H](O[C@@H]2O[C@H](CO)[C@H](O)[C@H](O[C@]3(C(=O)O)C[C@H](O)[C@@H](N)[C@H]([C@H](O)[C@H](O)CO)O3)[C@H]2O)[C@H](O)[C@H]1O`, the IC50 is 32 µM in the assay on Influenza A virus [1]; 250 µM in the assay with Influenza A virus [2]; 32 µM with H3N2 subtype; 7.8 µM in the assay on Influenza A virus [3]; 32 µM with Influenza A virus [4].

As a reminder, the IC50 is the concentration that inhibits the measured activity by half.
